From ChEMBL document CHEMBL1142894, “Preparation of 5-aryl-3-alkylthio-l,2,4-triazoles and corresponding sulfones with antiinflammatory-analgesic activity” (Bioorg Med Chem, 2007) come the findings set out here.

Molecules are shown by their SMILES.

Common to all, as to format: functional
Assay [1] relates to Mus musculus. Description: Antiinflammatory activity against carrageenan-induced paw edema in Swiss albino mouse assessed as swelling thickness at 100 mg/kg, po after 90 mins. An outline of the steps:
(§1)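 Oral dosing in 0.5% CMC; vehicle to controls. Then carrageenan (0.5 mg/25 ll, freshly suspended in 154 mM saline) injected into the right hind paw subplantar tissue; saline into the left paw. Right-left footpad thickness difference measured by dial gauge calliper every 90 min over 6 h. Inhibition % is relative to vehicle control. n = 6; mean ± SEM.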
(In general: Carrageenan injected into the paw causes an acute inflammation.)

In assay [2] the test system is Mus musculus. As to the kind of experiment: Antiinflammatory activity against carrageenan-induced paw edema in Swiss albino mouse assessed as swelling thickness at 100 mg/kg, po after 180 mins. In a few lines:
as §1

Assay [3] has as its system Mus musculus. As to the kind of experiment: Antiinflammatory activity against carrageenan-induced paw edema in Swiss albino mouse assessed as swelling thickness at 100 mg/kg, po after 270 mins. An outline of the steps: as §1
Assay [4] concerns Mus musculus. Description: Antiinflammatory activity against carrageenan-induced paw edema in Swiss albino mouse assessed as swelling thickness at 100 mg/kg, po after 360 mins. An outline of the steps: as §1
Assay [5] relates to Mus musculus. As to the kind of experiment: Inhibition of carrageenan-induced paw edema in Swiss albino mouse at 100 mg/kg, po after 90 mins relative to control. The conditions noted are these: 1.5 h. In a few lines: as §1
Assay [6] concerns Mus musculus. As to the kind of experiment: Inhibition of carrageenan-induced paw edema in Swiss albino mouse at 100 mg/kg, po after 180 mins relative to control. The conditions noted are these: 3 h. In a few lines:
as §1

For assay [7], the system named is Mus musculus. As to the kind of experiment: Inhibition of carrageenan-induced paw edema in Swiss albino mouse at 100 mg/kg, po after 270 mins relative to control. The conditions noted are these: 4.5 h. An outline of the steps:
as §1

In assay [8] the test system is Mus musculus. Description: Inhibition of carrageenan-induced paw edema in Swiss albino mouse at 100 mg/kg, po after 360 mins relative to control. Particulars: 6 h. An outline of the steps: as §1
The test system of assay [9] is Mus musculus. As to the kind of experiment: Antiinflammatory activity against carrageenan-induced paw edema in Swiss albino mouse assessed as swelling thickness at 10 mg/kg, po after 90 mins. An outline of the steps: as §1
The subject of assay [10] is Mus musculus. Description: Antiinflammatory activity against carrageenan-induced paw edema in Swiss albino mouse assessed as swelling thickness at 10 mg/kg, po after 180 mins. In a few lines:
as §1

Assay [11] deals with Mus musculus. As to the kind of experiment: Antiinflammatory activity against carrageenan-induced paw edema in Swiss albino mouse assessed as swelling thickness at 10 mg/kg, po after 270 mins. An outline of the steps: as §1
The subject of assay [12] is Mus musculus. Description: Antiinflammatory activity against carrageenan-induced paw edema in Swiss albino mouse assessed as swelling thickness at 10 mg/kg, po after 360 mins. In a few lines: as §1
Assay [13] has as its system Mus musculus. Description: Inhibition of carrageenan-induced paw edema in Swiss albino mouse at 10 mg/kg, po after 90 mins relative to control. Particulars: 1.5 h. In a few lines:
as §1

Assay [14] has as its system Mus musculus. Description: Inhibition of carrageenan-induced paw edema in Swiss albino mouse at 10 mg/kg, po after 180 mins relative to control. Particulars: 3 h. In a few lines:
as §1

For assay [15], the system named is Mus musculus. Description: Inhibition of carrageenan-induced paw edema in Swiss albino mouse at 10 mg/kg, po after 270 mins relative to control. The conditions noted are these: 4.5 h. In a few lines:
as §1

The subject of assay [16] is Mus musculus. Description: Inhibition of carrageenan-induced paw edema in Swiss albino mouse at 10 mg/kg, po after 360 mins relative to control. Particulars: 6 h. In a few lines: as §1

Turning to `COc1ccc2c(c1)c(CC(=O)O)c(C)n2C(=O)c1ccc(Cl)cc1` [INDOMETHACIN], the Activity in assay [1] is 31.9 10^-2mm; in assay [2], 34.8 10^-2mm; in [3], 36.5 10^-2mm; in assay [4] it was 39.7 10^-2mm; in assay [9], 34.5 10^-2mm; in assay [10] it was 39.1 10^-2mm. In addition, the Activity is 37.5 10^-2mm in [11] and 40.2 10^-2mm in assay [12]. For the same molecule, the inhibition in vivo at 100 mg/kg in [5] came out at 28.8%; in assay [6], 32.4%; in assay [7] it was 37.9%; in assay [8], 42.3%. Further, the inhibition in vivo at 10 mg/kg in assay [13] was determined as 35.2%; in assay [14], 34.2%; in assay [15], 42.1%; in [16] it was 44.2%.

What is called inhibition in vivo is how much of the control response was suppressed. Low values mean a weak effect, high ones a strong effect.
